Measurements: ChEMBL document CHEMBL1140371, “Pyrazolo[3,4-c]pyridazines as novel and selective inhibitors of cyclin-dependent kinases” (J Med Chem, 2005)
Several values for one entry are separate records, joined by “and”; a condition that tells them apart may be missing. Equal entries are not always repeated.

Legend:
[1] = Inhibitory concentration against CDK1/Cyclin B complex from Marthasterias glacialis M-phase oocytes; assay type: cell-based; settings: oocyte
HeLa = experiment: Cytotoxic effect against human cervical carcinoma cell line (HeLa); assay type: functional, cell-based
Procedure, shortened: (§1)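 MTT assay on cells in log-phase growth, seeded at 2.5 × 10³ cells/well and kept at 37 °C in 5% CO₂. Compounds were added 24 h after seeding as serial PBS dilutions of a […] DMSO stock. After 72 h exposure, MTT was added for 4 h, then DMSO; absorbance read at 570 nm. At least three experiments; IC50 taken from the mean % absorbance versus concentration.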

HT-29 = experiment: Cytotoxic effect against human colon carcinoma cell line (HT-29); assay type: functional, cell-based; procedure, shortened: as §1
PC-3 = experiment: Cytotoxic effect against human prostate carcinoma cell line (PC-3); assay type: functional, cell-based; procedure, shortened: as §1

Q: With `CC(C)(C)c1ccc(-c2[nH]nc3nnc(N)c-3c2-c2ccc(C(C)(C)C)cc2)cc1` as the compound, how does the IC50 [1] read?
A: > 50 µM

Q: What about the IC50 (HeLa) of the same compound?
A: 8.78 µM

Q: What about the IC50 (HT-29) of the same compound?
A: 8.5 µM

Q: Which IC50 [1] does the source give for `Oc1[nH]nc2nnc(-c3ccccc3)c(-c3ccccc3)c12` here?
A: > 50 µM

Q: What about the IC50 (PC-3) of the same compound?
A: > 100 µM

Q: What about the IC50 (HeLa) of the same compound?
A: > 100 µM

Q: What about the IC50 (HT-29) of the same compound?
A: > 100 µM

Q: Which IC50 [1] does the source give for `Nc1[nH]nc2nnc(-c3ccc(-c4ccccc4)cc3)c(-c3ccc(-c4ccccc4)cc3)c12` here?
A: > 50 µM

Q: What about the IC50 (HeLa) of the same compound?
A: > 100 µM

Q: And the IC50 (HT-29)?
A: > 100 µM

Q: For `Nc1[nH]nc2nnc(-c3ccc(C(F)(F)F)cc3)c(-c3ccc(C(F)(F)F)cc3)c12`, which IC50 [1] is on record?
A: > 50 µM

Q: And the IC50 (HeLa)?
A: > 100 µM

Q: What about the IC50 (HT-29) of the same compound?
A: > 100 µM

Q: Which IC50 [1] does the source give for `COc1ccc(-c2[nH]nc3nnc(N)c-3c2-c2ccc(OC)cc2)cc1` here?
A: 15 µM

Q: What about the IC50 (PC-3) of the same compound?
A: > 100 µM

Q: What about the IC50 (HeLa) of the same compound?
A: > 100 µM

Q: What about the IC50 (HT-29) of the same compound?
A: > 100 µM

Q: With `CCNC(=O)Nc1[nH]nc2nnc(-c3ccco3)cc12` as the compound, how does the IC50 [1] read?
A: 8.8 µM

Q: Which IC50 [1] does the source give for `Nc1[nH]nc2nnc(-c3ccco3)cc12` here?
A: 5.3 µM

Q: What about the IC50 (PC-3) of the same compound?
A: > 100 µM

Q: And the IC50 (HeLa)?
A: > 100 µM

Q: And the IC50 (HT-29)?
A: > 100 µM

Q: Which IC50 [1] does the source give for `Cc1n[nH]c2nnc(N)c-2c1C` here?
A: > 50 µM

Q: What about the IC50 (HeLa) of the same compound?
A: > 100 µM

Q: And the IC50 (HT-29)?
A: > 100 µM

Q: With `Nc1nn(COCCO)c2nnc(-c3ccccc3)c(-c3ccccc3)c12` as the compound, how does the IC50 [1] read?
A: > 50 µM

Q: And the IC50 (PC-3)?
A: > 100 µM

Q: And the IC50 (HeLa)?
A: > 100 µM

Q: What about the IC50 (HT-29) of the same compound?
A: > 100 µM

Q: Which IC50 [1] does the source give for `Nc1[nH]nc2nnc(-c3ccc([N+](=O)[O-])cc3)c(-c3ccc([N+](=O)[O-])cc3)c12` here?
A: > 50 µM

Q: And the IC50 (HeLa)?
A: > 100 µM

Q: And the IC50 (HT-29)?
A: > 100 µM

Q: Which IC50 [1] does the source give for `Nc1n[nH]c2nnc(-c3ccccc3)cc12` here?
A: > 50 µM

Q: And the IC50 (HeLa)?
A: > 100 µM

Q: What about the IC50 (HT-29) of the same compound?
A: 80.8 µM

Q: For `NNc1[nH]nc2nnc(-c3ccccc3)c(-c3ccccc3)c12`, which IC50 [1] is on record?
A: 8.5 µM

Q: What does the source list for `Nc1ccc(-c2[nH]nc3nnc(N)c-3c2-c2ccc(N)cc2)cc1`?
A: IC50 [1]: > 50 µM; IC50 (HeLa): > 100 µM; IC50 (HT-29): 10.5 µM

Q: With `Nc1[nH]nc2nnc(-c3ccco3)c(-c3ccco3)c12` as the compound, how does the IC50 [1] read?
A: 1.5 µM

Q: And the IC50 (HeLa)?
A: > 100 µM

Q: And the IC50 (HT-29)?
A: > 100 µM

Q: Which IC50 [1] does the source give for `Cc1n[nH]c2nnc(N)c-2c1-c1ccccc1` here?
A: > 50 µM

Q: And the IC50 (PC-3)?
A: 72.4 µM

Q: And the IC50 (HeLa)?
A: 88.3 µM

Q: What about the IC50 (HT-29) of the same compound?
A: > 100 µM

Q: Which IC50 [1] does the source give for `Nc1nn(CCOCCO)c2nnc(-c3ccccc3)c(-c3ccccc3)c12` here?
A: > 50 µM

Q: And the IC50 (PC-3)?
A: > 100 µM

Q: What about the IC50 (HeLa) of the same compound?
A: > 100 µM

Q: And the IC50 (HT-29)?
A: > 100 µM

Q: With `CC/N=C(\S)Nc1[nH]nc2nnc(-c3ccco3)cc12` as the compound, how does the IC50 [1] read?
A: > 100 µM

Q: Which results are given for `CCNC(=O)Nc1[nH]nc2nnc(-c3ccccc3)c(-c3ccccc3)c12`?
A: IC50 [1]: 7.5 µM; IC50 (PC-3): > 100 µM; IC50 (HeLa): 60.4 µM; IC50 (HT-29): > 100 µM

Q: For `CC(=O)n1nc(N)c2c(-c3ccccc3)c(-c3ccccc3)nnc21`, which IC50 [1] is on record?
A: > 50 µM

Q: What about the IC50 (PC-3) of the same compound?
A: > 100 µM

Q: And the IC50 (HeLa)?
A: > 100 µM

Q: And the IC50 (HT-29)?
A: > 100 µM

Q: For `Nc1nn(Cc2ccccc2)c2nnc(-c3ccccc3)c(-c3ccccc3)c12`, which IC50 [1] is on record?
A: > 50 µM

Q: And the IC50 (PC-3)?
A: > 100 µM

Q: And the IC50 (HeLa)?
A: > 100 µM

Q: What about the IC50 (HT-29) of the same compound?
A: > 100 µM

Q: With `Nc1[nH]nc2nnc(-c3ccccn3)c(-c3ccccn3)c12` as the compound, how does the IC50 [1] read?
A: > 50 µM

Q: And the IC50 (HeLa)?
A: > 100 µM

Q: What about the IC50 (HT-29) of the same compound?
A: 73 µM

Q: Which IC50 [1] does the source give for `Nc1n[nH]c2nnc(-c3ccccc3)c(-c3ccccc3)c12` here?
A: 3 µM and 6.1 µM

Q: What about the IC50 (PC-3) of the same compound?
A: > 100 µM

Q: What about the IC50 (HeLa) of the same compound?
A: > 100 µM

Q: And the IC50 (HT-29)?
A: > 100 µM

Q: With `O=C(Nc1ccccc1)Nc1[nH]nc2nnc(-c3ccccc3)c(-c3ccccc3)c12` as the compound, how does the IC50 [1] read?
A: 9 µM

Q: What about the IC50 (PC-3) of the same compound?
A: > 100 µM

Q: And the IC50 (HeLa)?
A: 2.93 µM

Q: And the IC50 (HT-29)?
A: > 100 µM

Q: What does the source list for `CC(=O)Nc1[nH]nc2nnc(-c3ccccc3)c(-c3ccccc3)c12`?
A: IC50 [1]: > 50 µM; IC50 (PC-3): > 100 µM; IC50 (HeLa): > 100 µM; IC50 (HT-29): > 100 µM

Q: Which results are given for `CC(=O)Nc1nn(C(C)=O)c2nnc(-c3ccccc3)c(-c3ccccc3)c12`?
A: IC50 [1]: > 50 µM; IC50 (PC-3): > 100 µM; IC50 (HeLa): > 100 µM; IC50 (HT-29): > 100 µM
